Screening data deposited in PubChem by Johns Hopkins Ion Channel Center.
TRPC4 PAM: positive allosteric modulators of TRPC4, primary screen, cell-based, mouse TRPC4beta, HEK293 mu-opioid, Fluo-4 calcium; Short transient receptor potential channel 4 (Mus musculus), Q9QUQ5; DAMGO EC20, Fluo-4 Ca2+ flux; active compounds read high; B-score at 10 µM; hit rate 0.42% among 310,000; AID 2227, 2009;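 active means B-score of calcium response area above 5 SD of library B-scores, with initial fluorescence ratio within 5 SD of library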;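 further: B-score of integrated fluorescence ratio over time as area under calcium response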
TRPC6 inhibitor: mouse TRPC6 channel inhibitors, primary screen, cell-based, HEK293, membrane potential dye | B-score at 10 µM | Short transient receptor potential channel 6 (Mus musculus), Q61143 | ACh-evoked depolarization; active compounds read low | hit rate 1.1% among 310,000;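 active means B-score under library mean minus 3 SD, initial fluorescence not abnormally high, positive integrated signal ratio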;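 further: B-score derived from integrated fluorescence ratio over the kinetic read; more negative B-score means stronger inhibition of depolarization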
TRPC6 activator: mouse TRPC6 channel activators, primary screen, cell-based, HEK293, membrane potential dye | HEK293-TRPC6 membrane potential dye fluorescence; active compounds read high | B-score at 10 µM | hit rate 0.13% among 310,000 | AID 2550, 2010;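 active means B-score of the integrated fluorescence ratio above library mean plus 3 SD, and starting fluorescence ratio within library mean plus 5 SD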;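 further: higher score means more depolarization so channel activation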
TRPC4 inh: inhibitors of mouse TRPC4 channel, primary screen, Fluo4 calcium, HEK293 TRPC4beta/mu-opioid cells; Short transient receptor potential channel 4 (Mus musculus), Q9QUQ5; DAMGO-evoked Fluo4 calcium flux; active compounds read low; B-score at 10 µM; hit rate 0.39% among 300,000; AID 2247, 2010;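 active means B-score over 3 SD under the library average, no early fluorescence shift, positive overall ratio signal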
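Signal: kinetic Fluo4 fluorescence imaging of calcium influx. Material: stable TRPC4beta/mu-opioid receptor HEK293 cells. Probe or stimulus: DAMGO in two steps, submaximal then maximal.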
Kir21 block: inhibitors of mouse Kir2.1 inward-rectifier potassium channel; AID 1672, 2009; hit rate 0.85% among 310,000; Inward rectifier potassium channel 2 (Mus musculus), P35561; B-score at 10 µM; HEK293-Kir2.1, FluxOR thallium flux fluorescence; active compounds read low;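 active means fluorescence ratio B-score at or below minus 3 SD of library scores, with starting-brightness B-score within 2 SD, cut at about -4.2 in these data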;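 further: channel flux triggered by added potassium and thallium sulfate stimulus; B-score of peak minus minimum fluorescence over baseline after thallium stimulus; more negative B-score means stronger Kir2.1 block with less thallium influx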
TRPC4 act: activators of mouse TRPC4 channel, primary screen, Fluo4 calcium, HEK293 TRPC4beta/mu-opioid cells; Short transient receptor potential channel 4 (Mus musculus), Q9QUQ5; AID 2237, 2010; B-score at 10 µM; Fluo4 calcium fluorescence; active compounds read high; hit rate 0.49% among 310,000;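 active means B-score above 5 SD of library B-scores, and initial fluorescence ratio not above library mean plus 5 SD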;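 further: positive B-score marks a calcium rise read as TRPC4 activation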
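Material: TRPC4beta and mu-opioid receptor HEK293 stable cells | Incubation: 45 min room-temperature Fluo4 loading, 110 s read | Detection: Kinetic Fluo4 calcium fluorescence | Measure: Integrated baseline-normalised fluorescence ratio, converted to per-well B score | Benchmarks: Low control buffer alone, high control maximal DAMGO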
TRPC4 sel inh 2: mouse TRPC4 off-target activity of TRPC6 inhibitors, second screen; hit rate 42% among 920; HEK293 TRPC4/MOR, membrane potential dye fluorescence; channel activated by saturating DAMGO dose; shares compounds with TRPC6 inhibitor; inhibition, % at 10 µM; AID 2776;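 active means compounds whose fluorescence signal differed from control wells by over 3 SD, either direction, in both duplicate plates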
TRPC4 spec: mouse TRPC4 modulation by TRPC6 hits, confirmation, selectivity assay for TRPC6 inhibitor project, cell-based, HEK293 TRPC4/mu-opioid, membrane potential dye | shares compounds with TRPC6 inhibitor | membrane potential fluorescence | activity change, negative = inhibition, % at 10 µM | hit rate 61% among 920;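 active means rise or fall in signal beyond 3 SD of buffer-only wells in both replicate plates, either sign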;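 further: integrated kinetic ratio of fluorescence range over baseline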
HEK293 MPD ctr 2-1: nonspecific membrane potential effects, parental HEK293, confirmation, counter-screen for TRPC6 inhibitor project, cell-based, second counter screen; parental HEK293 membrane potential dye fluorescence; maximal acetylcholine challenge after compound addition; shares compounds with TRPC6 inhibitor; hit rate 31% among 920; signal change vs control, % at 10 µM;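 active means membrane potential signal moving either way by over 3 SD of the maximum-effect control, in both duplicate plates, meaning non-specific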
HEK293 MPD ctr-1: membrane potential modulation in parental HEK293, confirmation, counter-screen for TRPC6 inhibitor project, cell-based; shares compounds with TRPC6 inhibitor; parental HEK293 membrane potential dye fluorescence; membrane potential signal change, % at 10 µM; hit rate 60% among 920; AID 2780, 2010;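 active means membrane potential signal shifting up or down by more than 3 SD of buffer-only wells, on both duplicate plates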
HEK293 MPD ctr-2: parental HEK293 membrane potential modulation, confirmation, counter-screen for TRPC6 modulator project, cell-based; shares compounds with TRPC6 inhibitor; membrane potential dye fluorescence; membrane potential signal change, % at 10 µM; hit rate 51% among 2,400; AID 488924, 2010;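 active means membrane potential signal moves up or down beyond 5 SD from buffer-only wells, on both duplicate plates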
HEK293 MPD ctr 2-2: parental HEK293 nonspecific activity of TRPC6 modulators, second screen. shares compounds with TRPC6 inhibitor. membrane potential dye fluorescence; after compound, maximal acetylcholine stimulation. inhibition, % at 10 µM. hit rate 14% among 2,400. AID 488926;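 active means membrane potential signal drops by more than 5 SD from the mean control signal, in both duplicate plates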;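 further: plate controls were acetylcholine ECmax control wells for no effect and buffer only wells for full effect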
TRPC4 ctr mod: TRPC4 modulation by TRPC6 hit compounds, confirmation, selectivity assay for TRPC6 modulator project, cell-based, HEK293 TRPC4/mu-opioid, membrane potential dye, mouse | hit rate 69% among 2,400 | percent change from control (negative = decrease, positive = increase), % at 10 µM | shares compounds with TRPC6 inhibitor | AID 488927, 2010 | membrane potential fluorescence;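 active means membrane potential signal moved up or down beyond 5 SD of buffer control wells, in both duplicate plates, actives on both sides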;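 further: plate controls were assay buffer wells for no effect and DAMGO maximal-effect wells for full effect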
TRPC4/MOR inh 2: second selectivity test of TRPC6 modulators against mouse TRPC4 | shares compounds with TRPC6 inhibitor | inhibition, % at 10 µM | hit rate 55% among 2,400 | HEK293 TRPC4/mu-opioid, membrane potential dye fluorescence; stimulated with maximal-effect DAMGO;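 active means drop in membrane potential signal beyond 5 SD of the control wells in both duplicate plates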;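 further: TRPC4 counter screen for TRPC6 hits run under conditions tuned for TRPC6 not TRPC4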
TRPC6 block conf: mouse TRPC6 channel inhibitors, confirmation, HEK293 cells, membrane potential dye, duplicate; AID 488960, 2010; shares compounds with TRPC6 inhibitor; hit rate 43% among 3,300; inhibition, % at 10 µM; ACh-evoked depolarization;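 active means fluorescence ratio falls more than 5 SD below the full-stimulation control mean, in both duplicate runs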;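 further: integrated fluorescence ratio of peak minus minimum over baseline after agonist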
TRPC6 act confirm: mouse TRPC6 channel activators, confirmation, HEK293 cells, membrane potential dye, duplicate; shares compounds with TRPC6 inhibitor; HEK293-TRPC6 membrane potential dye fluorescence, FDSS; hit rate 11% among 2,800; activation, % at 10 µM; AID 488961, 2010;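 active means ratio signal rise beyond 5 SD above unstimulated control wells' mean, seen in both duplicate runs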;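 further: plate controls were buffer EC0 wells for no effect and acetylcholine ECmax response for full effect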
* = called active by the depositor; i = inactive; / = no result shown. Sampled rows, rich in hits. Any-hit rate of the full collection: about 2.9%.

SMILES | TRPC4 PAM | TRPC6 inhibitor | TRPC6 activator | TRPC4 inh | Kir21 block | TRPC4 act | TRPC4 sel inh 2 | TRPC4 spec | HEK293 MPD ctr 2-1 | HEK293 MPD ctr-1 | HEK293 MPD ctr-2 | HEK293 MPD ctr 2-2 | TRPC4 ctr mod | TRPC4/MOR inh 2 | TRPC6 block conf | TRPC6 act confirm
C[N+]1(C)CCCC(OC(=O)C(O)(c2ccccc2)c2ccccc2)C1 (stereo unspecified) | i | -12.9* | i | i | 0.45 | i | i | i | -23.0%* | i | / | / | / | / | 94.5%* | i
Cn1c(SCc2ccc(Cl)cc2)nnc1-c1ccc2nonc2c1 | i | i | i | i | -0.01 | i | / | / | / | / | / | / | / | / | / | /
Cc1c(C(=O)N2CCCCCC2)c(S(=O)(=O)Nc2ccc(F)cc2)c(C)n1C | i | i | i | i | -0.53 | i | / | / | / | / | / | / | / | / | / | /
COc1ccc(S(=O)(=O)N2CCCCCC2)cc1Br | i | -6.4* | i | i | -0.9 | i | / | / | / | / | i | i | 9.0%* | i | 46.5%* | i
CC(=O)c1ccc(NC(=O)Cn2c3ccccc3c3nc(=O)cc(C)n32)cc1 | i | i | i | i | 0.92 | i | / | / | / | / | / | / | / | / | / | /
COc1ccc(C)c2sc(N(CCN(C)C)C(=O)c3cccc(N4C(=O)CCC4=O)c3)nc12 | i | -6.37* | i | i | 1.71 | 68* | / | / | / | / | i | i | -17.5%* | 43.5%* | i | i
CCOC(=O)Nc1ccc2c(c1)N(C(=O)N1CCN(C)CC1)c1ccccc1S2 | i | -5.3* | i | i | -0.54 | i | / | / | / | / | i | i | i | 36.5%* | i | i
CCC(C(=O)OCC(=O)NC(=O)c1ccccc1)c1ccccc1 (stereo unspecified) | i | i | i | i | -0.27 | i | / | / | / | / | / | / | / | / | / | /
